Laboratory results reported in ChEMBL document CHEMBL1141351, “Inhibitors of osteoclast differentiation from Cephalotaxus koreana” (J Nat Prod, 2007).

Assays:
Osteoclast [1] = assay: Inhibition of ICR mouse osteoclast differentiation at 0.1 ug/mL; type: functional
Outline: (§1)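 Co-culture of bone marrow cells (femora, 6-week-old ddY mice; 2.5×10^5 cells/cm²) with calvarial osteoblastic cells (newborn ICR mice, collagenase digestion; 4 × 10⁴ cells/cm²) in α-MEM/10% FBS with 1,25(OH)₂D₃ (1 × 10⁻⁸ M) and dexamethasone (1 × 10⁻⁷ M). DMSO stocks (2 mg/mL) were filter-sterilized and added at 0.1 or 1.0 μg/mL. Medium was changed every 2 days. On day 6, cells were formaldehyde-fixed and TRAP-stained. TRAP(+) multinucleated cells with >6–7 nuclei were counted. Results are % inhibition versus control, as mean ± SD of three replicates, with Student's t-test.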

Osteoclast [2] = assay: Inhibition of ICR mouse osteoclast differentiation at 1.0 ug/mL; type: functional; outline: as §1
Osteoclast [3] = assay: Induction of mouse osteoclast apoptosis; type: functional, cell-based

| Compound | inhibition at 0.1 µg/mL (Osteoclast [1]) [%] | inhibition at 1 µg/mL (Osteoclast [2]) [%] | IC50 (Osteoclast [3]) [µM] |
| --- | --- | --- | --- |
| O=c1cc(-c2ccc(O)cc2)oc2c(O)c(O)cc(O[C@@H]3O[C@H](CO)[C@@H](O)[C@H](O)[C@H]3O)c12 | 63 | 86 |  |
| CC(=O)OC[C@H]1O[C@@H](Oc2c(-c3ccc(O)c(O)c3)oc3cc(O)cc(O)c3c2=O)[C@H](O)[C@@H](O)[C@@H]1O | 51 | 65 |  |
| C[C@H]1O[C@@H](OC[C@H]2O[C@@H](Oc3c(-c4ccc(O)cc4)oc4cc(O)cc(O)c4c3=O)[C@H](O)[C@@H](O)[C@@H]2O)[C@@H](O)[C@@H](O)[C@@H]1O | 68 | 85 |  |
| COc1ccc(-c2oc3cc(O)cc(O)c3c(=O)c2O[C@@H]2O[C@H](CO[C@@H]3O[C@H](C)[C@@H](O)[C@H](O)[C@@H]3O)[C@@H](O)[C@H](O)[C@H]2O)cc1O | 40 | 63 |  |
| O=c1cc(-c2ccc(O)cc2)oc2cc(O)cc(O)c12 [APIGENIN] | 45 | 65 |  |
| O=c1c(O)c(-c2ccc(O)cc2)oc2cc(O)cc(O)c12 [KAEMPFEROL] |  |  | 1.6 |
| O=c1c(O)c(-c2ccc(O)c(O)c2)oc2cc(O)cc(O)c12 [QUERCETIN] |  |  | 5.3 |
| C[C@@H]1O[C@@H](Oc2c(-c3ccc(O)c(O)c3)oc3cc(O)cc(O)c3c2=O)[C@H](O)[C@H](O)[C@H]1O [QUERCITRIN] | 56 | 67 |  |
